{"data": "Experimental data collected from several papers", "target": "Serine/threonine-protein kinase RIO2 (RIOK2, Homo sapiens, UniProt Q9BVS4)", "note": "Compare with care: the assays were run in different laboratories."}
{"assay": "binding, competition with immobilised ligand", "setting": "1 µM", "remaining binding [%]": 100, "Compound": "Cc1nc(N2CC[C@@H](O)C2)ncc1-c1cc(C(F)(F)F)cc2[nH]ncc12"}
{"assay": "binding, competition with immobilised ligand", "setting": "1 µM", "remaining binding [%]": 100, "Compound": "COc1cnc(Nc2cccc(S(N)(=O)=O)c2)nc1N1CCN(c2ccccc2)C(=O)C1"}
{"assay": "binding", "setting": "1 µM", "remaining binding [%]": 90, "Compound": "C[C@H]1CCN(c2nccc(-c3cnn4ncccc34)n2)C1"}
{"assay": "binding, competition with immobilised ligand", "setting": "1 µM", "remaining binding [%]": 59, "Compound": "O=C(NCCCN1CCOCC1)c1ccc(Nc2ncc(Cl)c(-c3ccc(Cl)s3)n2)cc1"}
{"assay": "cell-free assay, competition with immobilised ligand", "setting": "1 µM", "remaining binding [%]": 87, "Compound": "CN(C)C(=O)Cn1cc(-c2nc([C@@](C)(c3ccc(-c4cnc(N)nc4)cc3)C3CC3)no2)cn1"}
{"assay": "binding, competition with immobilised ligand", "setting": "1 µM", "remaining binding [%]": 83, "Compound": "C=CC(=O)N1CCC(C(=O)NCC(=O)N2CCN(c3nc(-c4cnc(N)nc4C(F)F)nc(N4CCOCC4)n3)CC2)CC1"}
{"assay": "cell-free assay, competition with immobilised ligand", "setting": "5 µM", "remaining binding [%]": 91, "Compound": "COc1ncc2cc3ccccc3nc2c1C#N"}
{"assay": "cell-free assay, competition with immobilised ligand", "setting": "1 µM", "remaining binding [%]": 100, "Compound": "CC(C)(O)c1cncc(-c2nc3ccc(F)cc3n2C2CC2)c1"}
{"assay": "binding, competition with immobilised ligand", "setting": "1 µM", "remaining binding [%]": 77, "Compound": "Nc1ncc2c(n1)-c1c([nH]c3ccc(C#CC4CC4)cc13)CCCC2"}
{"assay": "binding, competition with immobilised ligand", "setting": "10 µM", "remaining binding [%]": 37, "Compound": "c1cncc(-c2cccc(Nc3nccc(NC4CCCCC4)n3)c2)c1"}
{"assay": "binding", "setting": "1 µM", "remaining binding [%]": 100, "Compound": "CN(CCCC(F)(F)F)c1nccc(-c2cnn3ncccc23)n1"}
{"assay": "cell-free assay, competition with immobilised ligand", "setting": "10 µM", "remaining binding [%]": 84, "Compound": "CC(C)(C)c1ccc(-c2nc(CBr)nn2-c2cccc(O)c2)cc1"}
{"assay": "binding", "setting": "1 µM", "remaining binding [%]": 78, "Compound": "CN(C)c1ncc(F)c(-c2cnn3ncccc23)n1"}
{"assay": "binding, competition with immobilised ligand", "setting": "1 µM", "remaining binding [%]": 46, "Compound": "O=C(c1ccc(Nc2nccc(-c3cc4ccccc4s3)n2)cc1)N1CCC(N2CCCC2)CC1"}
{"assay": "binding, competition with immobilised ligand", "setting": "1 µM", "remaining binding [%]": 35, "Compound": "O=C(NCC1CCOCC1)c1n[nH]cc1NC(=O)c1c(F)cccc1F"}
{"assay": "binding, competition with immobilised ligand", "setting": "1 µM", "remaining binding [%]": 83, "Compound": "COc1cnc(Nc2cccc(S(N)(=O)=O)c2)nc1N1CCN(c2ccccc2)CC1"}
{"assay": "binding, competition with immobilised ligand", "setting": "1 µM", "remaining binding [%]": 100, "Compound": "c1ccc(N2CCN(Cc3nc4ccccc4[nH]3)CC2)nc1"}
{"assay": "binding, competition with immobilised ligand", "setting": "0.5 µM", "remaining binding [%]": 23, "Compound": "C[C@@H]1CN(c2ccc3ncc(-c4ccc5[nH]nc(C6CC6)c5c4)n3n2)C[C@H](C)O1"}
{"assay": "cell-free assay, competition with immobilised ligand", "setting": "0.1 µM", "remaining binding [%]": 99, "Compound": "CS(=O)(=O)N1CCCC(NC(=O)[C@H](CCC2CCCCC2)NC(=O)c2ccc(CNc3ncnc4c3nnn4-c3ccccc3)cc2)C1 (stereo partly drawn)"}
{"assay": "binding", "setting": "1 µM", "remaining binding [%]": 64, "Compound": "F[C@@H]1CCN(c2nccc(-c3cnn4ncccc34)n2)C1"}
{"assay": "cell-free assay, competition with immobilised ligand", "setting": "1 µM", "remaining binding [%]": 93, "Compound": "CC(=O)N1CCC(c2ccc(C(=O)NC3=NCCN3)cc2C(F)(F)F)CC1"}
{"assay": "binding, competition with immobilised ligand", "setting": "1 µM", "remaining binding [%]": 40, "Compound": "Cc1cnc(Nc2ccc(C(=O)N3CCC(N4CCCC4)CC3)cc2)nc1-c1cc2ccccc2s1"}
{"assay": "cell-free assay, competition with immobilised ligand", "setting": "0.1 µM", "remaining binding [%]": 100, "Compound": "CCOC(=O)c1cc2cc(-c3cc(C(=O)NCc4ccc(C(=O)O)cc4)nn3C)ccc2[nH]1"}
{"assay": "binding", "setting": "1 µM", "remaining binding [%]": 99, "Compound": "CN(c1nccc(-c2cnn3ncccc23)n1)C1CC1"}
